Key:
[1] = test system: P. falciparum NF54 strain expressing a Nanoluciferase reporter; test: Asexual replication stage-specificity assay, nanoluciferase readout; assay type: cell-based, Plasmodium falciparum; details: ring-synchronized; 5 µM KNX-115, 1 µM DHA
Method in brief: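 NF54-ENL nanoluciferase reporter parasites were synchronized at the ring stage and treated with test compound. Vehicle (0.1% DMSO) and 1 µM dihydroartemisinin served as controls. Nanoluciferase activity was followed over time and compared with the control cultures.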

[2] = test system: P. falciparum stage III-IV gametocytes; test: Gametocyte viability assay; assay type: cell-based, Plasmodium falciparum
[3] = target: T1, full-length PfMyoA (Plasmodium falciparum, UniProt Q8IDR3); test: Actin-activated PfMyoA ATPase assay; assay type: biochemical; details: read-out: IC50, actin-activated myosin ATPase, 15 µM actin
T1 sequence (Q8IDR3 1-818): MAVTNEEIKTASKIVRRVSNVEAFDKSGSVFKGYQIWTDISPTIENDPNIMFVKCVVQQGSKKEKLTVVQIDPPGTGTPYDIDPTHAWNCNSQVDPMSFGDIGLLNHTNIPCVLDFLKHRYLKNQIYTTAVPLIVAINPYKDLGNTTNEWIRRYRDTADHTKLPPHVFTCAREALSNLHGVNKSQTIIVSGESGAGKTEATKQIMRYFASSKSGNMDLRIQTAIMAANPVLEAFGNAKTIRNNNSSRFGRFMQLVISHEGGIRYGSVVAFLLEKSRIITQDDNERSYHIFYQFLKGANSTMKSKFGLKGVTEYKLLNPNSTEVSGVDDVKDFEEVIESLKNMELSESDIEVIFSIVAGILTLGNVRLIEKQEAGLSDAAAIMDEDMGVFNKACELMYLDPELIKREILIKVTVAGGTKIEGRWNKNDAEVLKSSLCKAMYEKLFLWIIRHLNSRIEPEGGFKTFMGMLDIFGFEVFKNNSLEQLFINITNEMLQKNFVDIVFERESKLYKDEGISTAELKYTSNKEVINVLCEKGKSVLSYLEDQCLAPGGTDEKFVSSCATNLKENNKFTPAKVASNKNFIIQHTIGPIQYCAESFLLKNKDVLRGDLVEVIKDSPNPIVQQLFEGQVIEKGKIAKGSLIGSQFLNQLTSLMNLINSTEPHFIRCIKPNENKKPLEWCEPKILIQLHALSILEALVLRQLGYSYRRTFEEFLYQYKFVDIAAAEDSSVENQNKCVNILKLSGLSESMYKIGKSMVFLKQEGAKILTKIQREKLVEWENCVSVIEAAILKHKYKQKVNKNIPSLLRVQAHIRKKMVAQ
T1 sequence (Q8IJM4 1-134 partner): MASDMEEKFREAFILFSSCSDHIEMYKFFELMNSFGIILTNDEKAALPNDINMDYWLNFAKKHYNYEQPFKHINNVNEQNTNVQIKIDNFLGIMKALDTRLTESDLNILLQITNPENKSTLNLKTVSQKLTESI
T1 sequence (Q8I4W8 1-204 partner): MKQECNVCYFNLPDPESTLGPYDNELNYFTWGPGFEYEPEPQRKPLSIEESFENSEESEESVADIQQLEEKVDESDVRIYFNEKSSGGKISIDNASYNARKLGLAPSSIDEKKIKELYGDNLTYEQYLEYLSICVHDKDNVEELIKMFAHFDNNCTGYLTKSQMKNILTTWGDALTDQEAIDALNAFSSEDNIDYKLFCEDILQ

[4] = test system: P. falciparum isolates from the Brazilian Western Amazon; test: Ex vivo schizont maturation test on patient isolates; assay type: cell-based; details: Plasmodium falciparum, in Homo sapiens, read-out: median EC50
Method in brief: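 Isolates came from monoinfected patients in Porto Velho, Rondônia, and were exposed to test compound. Thick films were stained with 5% Giemsa and schizonts counted. Counts were normalized to drug-free controls to calculate EC50.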

[5] = test system: P. falciparum 3D7; test: Parasite reduction ratio; assay type: cell-based, Plasmodium falciparum; details: 10X IC50 of each compound
Method in brief: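 Parasite reduction ratio followed an established protocol, with each compound held at a fixed multiple of its potency. Parasite regrowth was detected by P. falciparum LDH assay. Data are mean ± SD.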

**Q.** Which “parasite replication over time (luciferase activity)” value [1] does the source give for `C[C@H]1[C@@H](O)O[C@@H]2O[C@@]3(C)CC[C@H]4[C@H](C)CC[C@@H]1[C@@]24OO3` [DHA, dihydroartemisinin] here?
**A.** rapid killing of the parasites

**Q.** And the “effect on gametocyte viability” value [2]?
**A.** showed inhibition

**Q.** With `COc1ccc(C2(NCc3c[nH]nc3-c3cccs3)CC2)cc1` [KNX-002] as the compound, how does the IC50 [3] read?
**A.** 400 ± 100 nM

**Q.** With `C[C@H]1[C@H](OC(=O)CCC(=O)O)O[C@@H]2O[C@@]3(C)CC[C@H]4[C@H](C)CC[C@@H]1[C@@]24OO3` [artesunate] as the compound, how does the EC50 [4] read?
**A.** 3.5 nM

**Q.** Which EC50 [4] does the source give for `CCN(CC)CCCC(C)Nc1ccnc2cc(Cl)ccc12` (stereo not drawn) [chloroquine] here?
**A.** 1260 nM

**Q.** With `CCc1nc(N)nc(N)c1-c1ccc(Cl)cc1` [pyrimethamine] as the compound, how does the lag before killing [5] read?
**A.** 24 h
